Results on one compound are retold here after ChEMBL document CHEMBL3525906, “A comprehensive assessment of repaglinide metabolic pathways: impact of choice of in vitro system and relative enzyme contribution to in vitro clearance” (Drug Metab Dispos, 2012).

In general, Km refers to the concentration of substrate that gives half-maximal velocity.

Data set [1] in a line: Drug metabolism in human hepatic S9 fraction assessed as glucuronide formation measured per mg of protein at 0.5 to 150 uM by LC-MS/MS method. The class given is ADME, Liver. Particulars: s9, 150 µM.
Another data set deals with Cytochrome P450 3A4 (Homo sapiens, UniProt P08684). As to the kind of experiment: Unbound intrinsic clearance in human recombinant CYP3A4 expressed in insect cells assessed as enzyme-mediated 3'-hydroxy repaglinide formation per nanomole of protein at 0.5 to 150 uM by LC-MS/MS method. The class given is ADME.
Cytochrome P450 3A4, sequence (P08684 whole entry): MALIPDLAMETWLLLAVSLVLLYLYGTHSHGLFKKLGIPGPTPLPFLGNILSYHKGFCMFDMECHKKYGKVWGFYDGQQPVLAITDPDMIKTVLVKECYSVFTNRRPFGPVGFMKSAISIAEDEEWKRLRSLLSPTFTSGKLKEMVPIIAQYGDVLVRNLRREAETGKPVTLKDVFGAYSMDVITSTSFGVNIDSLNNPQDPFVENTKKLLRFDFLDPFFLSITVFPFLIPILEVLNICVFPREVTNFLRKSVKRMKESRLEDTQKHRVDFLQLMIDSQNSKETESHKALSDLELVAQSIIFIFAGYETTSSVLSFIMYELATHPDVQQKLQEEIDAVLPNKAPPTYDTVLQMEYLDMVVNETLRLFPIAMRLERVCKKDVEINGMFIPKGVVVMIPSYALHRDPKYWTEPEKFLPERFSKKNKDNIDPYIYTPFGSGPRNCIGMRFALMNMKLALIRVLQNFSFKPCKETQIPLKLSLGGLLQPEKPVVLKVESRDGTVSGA
Data set [2] in a line: Drug metabolism in human hepatic S9 fraction assessed as 2-despiperidyl-2-amino repaglinide formation measured per mg of protein at 0.5 to 150 uM by LC-MS/MS method. The class given is ADME, Liver. Particulars: s9, 150 µM.
The test system of data set [3] is Liver microsome. Briefly: Unbound intrinsic clearance in human liver microsomes assessed as 3'-hydroxy repaglinide formation measured per mg of protein at 0.5 to 150 uM by LC-MS/MS method. The class given is ADME. In short, it runs like this: (§1)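 Pooled HLM, 0.3 mg/ml, in 0.1 M phosphate pH 7.4 with 10 mM MgCl2 and NADPH regenerating system. Repaglinide at 8 levels, 0.5-150 μM; 37°C, 10 min. Metabolites by LC-MS/MS against authentic standards; fu_inc 0.85. Duplicates on three occasions.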

The test system of data set [4] is Liver microsome. As to the kind of experiment: Unbound intrinsic clearance in human liver microsomes assessed as 2-despiperidyl-2-amino repaglinide formation measured per mg of protein at 0.5 to 150 uM by LC-MS/MS method. Format: ADME. In short, it runs like this: as §1
A general note: Liver microsomes are a subcellular fraction often used to study metabolism.

Data set [5] concerns Liver microsome. As to the kind of experiment: Unbound intrinsic clearance in human liver microsomes assessed as glucuronide formation measured per mg of protein at 0.5 to 150 uM by LC-MS/MS method. Format: ADME.
Data set [6] is filed under the species Homo sapiens. Briefly: Drug metabolism in human patient assessed as fold change in metabolite M2/M4 AUC ratio at 0.25 mg co-treated with telithromycin relative to telithromycin non-treated patient. Format: ADME, organism-based. Particulars: in vivo.
The nature of data set [7]: Drug metabolism in human hepatocytes assessed as glucuronide formation by LC-MS/MS method. The class given is ADME, cell-based, Hepatocyte.
In the next data set the target is Cytochrome P450 3A5 (Homo sapiens, UniProt P20815). As to the kind of experiment: Unbound intrinsic clearance in human recombinant CYP3A5 expressed in insect cells assessed as enzyme-mediated 3'-hydroxy repaglinide formation per nanomole of protein at 0.5 to 150 uM by LC-MS/MS method. The class given is ADME.
Cytochrome P450 3A5, sequence (P20815 whole entry): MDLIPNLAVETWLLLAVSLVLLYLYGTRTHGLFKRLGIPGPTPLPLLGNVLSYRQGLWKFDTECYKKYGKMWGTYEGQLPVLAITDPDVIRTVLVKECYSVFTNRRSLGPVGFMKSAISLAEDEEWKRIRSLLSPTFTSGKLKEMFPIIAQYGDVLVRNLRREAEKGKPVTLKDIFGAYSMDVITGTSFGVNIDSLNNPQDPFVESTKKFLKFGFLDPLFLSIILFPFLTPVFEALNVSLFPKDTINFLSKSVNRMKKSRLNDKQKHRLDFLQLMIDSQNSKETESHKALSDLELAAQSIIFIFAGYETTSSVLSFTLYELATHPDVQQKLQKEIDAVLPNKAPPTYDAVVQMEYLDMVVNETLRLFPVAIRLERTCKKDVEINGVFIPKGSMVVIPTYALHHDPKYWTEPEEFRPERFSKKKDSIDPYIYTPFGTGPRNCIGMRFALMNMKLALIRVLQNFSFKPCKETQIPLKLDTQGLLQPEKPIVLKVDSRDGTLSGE
The test system of data set [8] is Liver microsome. As to the kind of experiment: Drug metabolism in human liver microsomes assessed as 2-despiperidyl-2-amino repaglinide formation by LC-MS/MS method. The class given is ADME.
A short description of data set [9]: Unbound intrinsic clearance in human hepatic S9 fraction assessed as glucuronide formation measured per mg of protein at 0.5 to 150 uM by LC-MS/MS method. Format: ADME, tissue-based, Liver. Particulars: s9, 150 µM.
For data set [10], the species on record is Homo sapiens. Briefly: Ratio of AUC in human patient at 0.25 mg to AUC in human patient at 0.25 mg co-treated with telithromycin. Format: ADME, organism-based. The conditions noted are these: in vivo.
The subject of the next data set is Hepatocyte. As to the kind of experiment: Drug metabolism in human hepatocytes assessed as 2-despiperidyl-2-(5-carboxypentylamine) repaglinide formation measured per 10^6 cells at 0.5 to 150 uM by LC-MS/MS method. The class given is ADME, cell-based.

Take `CCOc1cc(CC(=O)N[C@@H](CC(C)C)c2ccccc2N2CCCCC2)ccc1C(=O)O` [REPAGLINIDE]: the Vmax came to 46 pmol/min/mg in data set [1], 24 pmol/min/mg in [2] and 80 pmol/min/10^6cells in the data set on Hepatocyte. In addition, the CL free at Cytochrome P450 3A4 is 2 µL/min/nmol; in the data set with Liver microsome [3] it was 18 µL/min/mg; in the data set on Liver microsome [4], 4.1 µL/min/mg; in the data set with Liver microsome [5], 5.6 µL/min/mg; at Cytochrome P450 3A5 it was 0.19 µL/min/nmol; in data set [9] it was 1.8 µL/min/mg. Moreover, the “fold change (FC)” value in the data set filed under Homo sapiens [6] came out at 0.8. Also, the figures for the Km (in [7]; in the data set with Liver microsome [8]) were 53 µM and 47 µM, respectively. For the same compound, the Ratio in the data set listed under Homo sapiens [10] came to 1.8.
